# From ChEMBL document CHEMBL4689842, “EUbOPEN Chemogenomics Library wave 1” (2021)
# Experiments:
# Format in all cases: toxicity, cell-based
# [1] = system: Fibroblast; assay: Multiplex assay against human fibroblast
# Summary of the method: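 Four dyes were applied at seeding to live cells: Hoechst33342, BioTracker Green Microtubule Cytoskeleton Dye, MitoTracker Red and Annexin V Alexa Fluor 680. Imaging after compound addition used a CQ1 microscope at 37°C and 5% CO2. CellPathfinder machine-learning gating then sorted cells into Hoechst high-intensity objects or normal cells, normal cells into healthy, pyknosed or fragmented nuclei, and pyknosed cells into mitotic or apoptotic, with tubulin, mitochondrial-mass and membrane-permeability phenotypes given as per cents of healthy-nucleus cells.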
# [2] = system: HEK-293T; assay: Incucyte cell viability with HEK293T; conditions: human, 10 µM, compound concentration 10 uM; note: filed as whole numbers so only -1 and 0 and 1 occur
# [3] = system: U2OS; assay: Incucyte cell viability with U2OS; conditions: human, 10 µM, compound concentration 10 uM; note: filed as whole numbers so only -1 and 0 and 1 occur
# [4] = 12 h, 1 µM, compound concentration 1 uM, replicate 1
# [5] = 12 h, 1 µM, compound concentration 1 uM, replicate 2
# [6] = 12 h, 10 µM, compound concentration 10 uM, replicate 1
# [7] = 12 h, 10 µM, compound concentration 10 uM, replicate 2
# [8] = 24 h, 1 µM, compound concentration 1 uM, replicate 1
# [9] = 24 h, 1 µM, compound concentration 1 uM, replicate 2
# [10] = 24 h, 10 µM, compound concentration 10 uM, replicate 1
# [11] = 24 h, 10 µM, compound concentration 10 uM, replicate 2
# [12] = 48 h, 1 µM, compound concentration 1 uM, replicate 1
# [13] = 48 h, 1 µM, compound concentration 1 uM, replicate 2
# [14] = 48 h, 10 µM, compound concentration 10 uM, replicate 1
# [15] = 48 h, 10 µM, compound concentration 10 uM, replicate 2
# [16] = 6 h, replicate number 1, timepoint 6 hours
# [17] = 12 h, replicate number 1, timepoint 12 hours
# [18] = 18 h, replicate number 1, timepoint 18 hours
# [19] = 24 h, replicate number 1, timepoint 24 hours
structure (smiles),measurement,setting,value
C[C@@H](Oc1cc(-n2cnc3ccc(CN4CCN(C)CC4)cc32)sc1C(N)=O)c1ccccc1C(F)(F)F [GSK-461364],Population Apoptotic (%),[1]; [4],75%
same,Population Fragmented Nuclei (%),[1]; [4],30%
same,Population Healthy Nuclei (%),[1]; [4],36%
same,Population Hoechst High Intensity Objects (%),[1]; [4],14%
same,Population Membrane Permeable-Phenotype (%),[1]; [4],34%
same,Population Mitochondria Different-Phenotype (%),[1]; [4],11%
same,Population Mitotic Cells (%),[1]; [4],25%
same,Population Normal (%),[1]; [4],85%
same,Population Pyknosed Nuclei (%),[1]; [4],33%
same,Population Tubulin-Different-Phenotype (%),[1]; [4],69%
same,Population Apoptotic (%),[1]; [5],12%
same,Population Fragmented Nuclei (%),[1]; [5],12%
same,Population Healthy Nuclei (%),[1]; [5],71%
same,Population Hoechst High Intensity Objects (%),[1]; [5],4%
same,Population Membrane Permeable-Phenotype (%),[1]; [5],12%
same,Population Mitochondria Different-Phenotype (%),[1]; [5],35%
same,Population Mitotic Cells (%),[1]; [5],87%
same,Population Normal (%),[1]; [5],95%
same,Population Pyknosed Nuclei (%),[1]; [5],16%
same,Population Tubulin-Different-Phenotype (%),[1]; [5],30%
same,Population Apoptotic (%),[1]; [6],78%
same,Population Fragmented Nuclei (%),[1]; [6],29%
same,Population Healthy Nuclei (%),[1]; [6],40%
same,Population Hoechst High Intensity Objects (%),[1]; [6],25%
same,Population Membrane Permeable-Phenotype (%),[1]; [6],21%
same,Population Mitochondria Different-Phenotype (%),[1]; [6],47%
same,Population Mitotic Cells (%),[1]; [6],21%
same,Population Normal (%),[1]; [6],74%
same,Population Pyknosed Nuclei (%),[1]; [6],30%
same,Population Tubulin-Different-Phenotype (%),[1]; [6],90%
same,Population Apoptotic (%),[1]; [7],40%
same,Population Fragmented Nuclei (%),[1]; [7],13%
same,Population Healthy Nuclei (%),[1]; [7],55%
same,Population Hoechst High Intensity Objects (%),[1]; [7],9%
same,Population Membrane Permeable-Phenotype (%),[1]; [7],71%
same,Population Mitochondria Different-Phenotype (%),[1]; [7],100%
same,Population Mitotic Cells (%),[1]; [7],59%
same,Population Normal (%),[1]; [7],90%
same,Population Pyknosed Nuclei (%),[1]; [7],31%
same,Population Tubulin-Different-Phenotype (%),[1]; [7],100%
same,Population Apoptotic (%),[1]; [8],70%
same,Population Fragmented Nuclei (%),[1]; [8],31%
same,Population Healthy Nuclei (%),[1]; [8],44%
same,Population Hoechst High Intensity Objects (%),[1]; [8],17%
same,Population Membrane Permeable-Phenotype (%),[1]; [8],12%
same,Population Mitochondria Different-Phenotype (%),[1]; [8],25%
same,Population Mitotic Cells (%),[1]; [8],29%
same,Population Normal (%),[1]; [8],82%
same,Population Pyknosed Nuclei (%),[1]; [8],24%
same,Population Tubulin-Different-Phenotype (%),[1]; [8],80%
same,Population Apoptotic (%),[1]; [9],50%
same,Population Fragmented Nuclei (%),[1]; [9],14%
same,Population Healthy Nuclei (%),[1]; [9],68%
same,Population Hoechst High Intensity Objects (%),[1]; [9],4%
same,Population Membrane Permeable-Phenotype (%),[1]; [9],18%
same,Population Mitochondria Different-Phenotype (%),[1]; [9],35%
same,Population Mitotic Cells (%),[1]; [9],50%
same,Population Normal (%),[1]; [9],95%
same,Population Pyknosed Nuclei (%),[1]; [9],17%
same,Population Tubulin-Different-Phenotype (%),[1]; [9],28%
same,Population Apoptotic (%),[1]; [10],60%
same,Population Fragmented Nuclei (%),[1]; [10],35%
same,Population Healthy Nuclei (%),[1]; [10],42%
same,Population Hoechst High Intensity Objects (%),[1]; [10],43%
same,Population Membrane Permeable-Phenotype (%),[1]; [10],35%
same,Population Mitochondria Different-Phenotype (%),[1]; [10],54%
same,Population Mitotic Cells (%),[1]; [10],40%
same,Population Normal (%),[1]; [10],56%
same,Population Pyknosed Nuclei (%),[1]; [10],22%
same,Population Tubulin-Different-Phenotype (%),[1]; [10],78%
same,Population Apoptotic (%),[1]; [11],82%
same,Population Fragmented Nuclei (%),[1]; [11],10%
same,Population Healthy Nuclei (%),[1]; [11],47%
same,Population Hoechst High Intensity Objects (%),[1]; [11],6%
same,Population Membrane Permeable-Phenotype (%),[1]; [11],90%
same,Population Mitochondria Different-Phenotype (%),[1]; [11],100%
same,Population Mitotic Cells (%),[1]; [11],17%
same,Population Normal (%),[1]; [11],93%
same,Population Pyknosed Nuclei (%),[1]; [11],41%
same,Population Tubulin-Different-Phenotype (%),[1]; [11],100%
same,Population Apoptotic (%),[1]; [12],70%
same,Population Fragmented Nuclei (%),[1]; [12],42%
same,Population Healthy Nuclei (%),[1]; [12],44%
same,Population Hoechst High Intensity Objects (%),[1]; [12],21%
same,Population Membrane Permeable-Phenotype (%),[1]; [12],20%
same,Population Mitochondria Different-Phenotype (%),[1]; [12],8%
same,Population Mitotic Cells (%),[1]; [12],30%
same,Population Normal (%),[1]; [12],78%
same,Population Pyknosed Nuclei (%),[1]; [12],13%
same,Population Tubulin-Different-Phenotype (%),[1]; [12],76%
same,Population Apoptotic (%),[1]; [13],25%
same,Population Fragmented Nuclei (%),[1]; [13],31%
same,Population Healthy Nuclei (%),[1]; [13],62%
same,Population Hoechst High Intensity Objects (%),[1]; [13],12%
same,Population Membrane Permeable-Phenotype (%),[1]; [13],18%
same,Population Mitochondria Different-Phenotype (%),[1]; [13],11%
same,Population Mitotic Cells (%),[1]; [13],75%
same,Population Normal (%),[1]; [13],87%
same,Population Pyknosed Nuclei (%),[1]; [13],5%
same,Population Tubulin-Different-Phenotype (%),[1]; [13],34%
same,Population Apoptotic (%),[1]; [14],90%
same,Population Fragmented Nuclei (%),[1]; [14],52%
same,Population Healthy Nuclei (%),[1]; [14],31%
same,Population Hoechst High Intensity Objects (%),[1]; [14],45%
same,Population Membrane Permeable-Phenotype (%),[1]; [14],22%
same,Population Mitochondria Different-Phenotype (%),[1]; [14],45%
same,Population Mitotic Cells (%),[1]; [14],9%
same,Population Normal (%),[1]; [14],54%
same,Population Pyknosed Nuclei (%),[1]; [14],15%
same,Population Tubulin-Different-Phenotype (%),[1]; [14],68%
same,Population Apoptotic (%),[1]; [15],75%
same,Population Fragmented Nuclei (%),[1]; [15],39%
same,Population Healthy Nuclei (%),[1]; [15],58%
same,Population Hoechst High Intensity Objects (%),[1]; [15],38%
same,Population Membrane Permeable-Phenotype (%),[1]; [15],5%
same,Population Mitochondria Different-Phenotype (%),[1]; [15],27%
same,Population Mitotic Cells (%),[1]; [15],25%
same,Population Normal (%),[1]; [15],61%
same,Population Pyknosed Nuclei (%),[1]; [15],2%
same,Population Tubulin-Different-Phenotype (%),[1]; [15],84%
same,Growth Rate,[2]; [16],0
same,Growth Rate,[2]; [17],0
same,Growth Rate,[2]; [18],0
same,Growth Rate,[2]; [19],0
same,Growth Rate,[3]; [16],1
same,Growth Rate,[3]; [17],0
same,Growth Rate,[3]; [18],0
same,Growth Rate,[3]; [19],0
